{
  "source": "paper PMC9826267",
  "about": "(Chembiochem, 2022)",
  "key": {"[1]": {"molecular_target": "T1, GlnA4Sc (Streptomyces coelicolor, UniProt O88070)", "T1 sequence (O88070 1-462)": "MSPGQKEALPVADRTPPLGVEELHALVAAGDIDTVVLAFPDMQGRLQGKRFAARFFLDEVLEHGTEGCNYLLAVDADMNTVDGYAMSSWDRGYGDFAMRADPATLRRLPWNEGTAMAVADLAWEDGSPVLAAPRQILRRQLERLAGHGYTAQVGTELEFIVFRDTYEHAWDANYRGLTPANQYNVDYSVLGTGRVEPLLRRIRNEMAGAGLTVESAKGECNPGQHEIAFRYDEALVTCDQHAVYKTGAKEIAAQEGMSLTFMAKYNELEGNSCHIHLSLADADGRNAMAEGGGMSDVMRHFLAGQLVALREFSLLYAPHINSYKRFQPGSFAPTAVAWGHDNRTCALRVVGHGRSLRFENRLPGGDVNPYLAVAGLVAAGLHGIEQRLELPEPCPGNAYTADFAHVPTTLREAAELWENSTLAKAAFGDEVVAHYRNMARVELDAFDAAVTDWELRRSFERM", "experiment": "GlnA4Sc enzyme activity assay", "format": "biochemical"}, "[2]": {"molecular_target": "GlnA1Mt (Mycobacterium tuberculosis, UniProt P9WN39)", "sequence (P9WN39 whole entry)": "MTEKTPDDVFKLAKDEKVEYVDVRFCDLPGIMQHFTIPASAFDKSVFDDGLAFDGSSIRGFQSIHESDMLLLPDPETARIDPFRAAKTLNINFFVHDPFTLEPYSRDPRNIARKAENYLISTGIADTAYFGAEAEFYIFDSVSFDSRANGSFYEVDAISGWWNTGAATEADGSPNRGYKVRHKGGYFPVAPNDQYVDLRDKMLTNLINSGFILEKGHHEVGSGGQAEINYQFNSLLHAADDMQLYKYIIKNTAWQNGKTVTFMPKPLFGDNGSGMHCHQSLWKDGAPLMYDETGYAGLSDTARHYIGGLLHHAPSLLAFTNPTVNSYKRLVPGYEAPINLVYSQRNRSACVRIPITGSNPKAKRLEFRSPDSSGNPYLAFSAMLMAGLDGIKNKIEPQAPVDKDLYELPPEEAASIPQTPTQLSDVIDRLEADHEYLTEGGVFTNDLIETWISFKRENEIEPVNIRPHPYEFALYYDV", "format": "biochemical", "conditions": "at 5 mM (SI Figure 2)"}, "[3]": {"system": "S. coelicolor M145", "experiment": "S. coelicolor growth assay", "format": "cell-based, Streptomyces coelicolor", "in_short": "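S. coelicolor M145 grown in defined Evans medium with 25 mM ammonium chloride, L-glutamine or ethanolamine hydrochloride as sole nitrogen source. Test compound added at final 100, 50, 25, 12.5, 6.25, 3.125, 1.562, 0.781 or 0 μM. Cultures shaken at 180 rpm for 7 days at 30 °C. Phase-contrast images taken at x400; hyphae thickness used to quantify growth.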"}},
  "data": [
    {"compound": "N=S(=O)(CCO)CC[C@H](N)C(=O)O", "note": "(stereo partly drawn) [7 a, (2S)‐2‐Amino‐4‐(2‐hydroxyethylsulfonimidoyl)butanoic acid]", "values": [
      {"measurement": "IC50", "setting": "[1]", "value": 2170, "unit": "µM"}
    ]},
    {"compound": "N=S(=O)(CCCCO)CC[C@H](N)C(=O)O", "note": "(stereo partly drawn) [7 c, (2S)‐2‐Amino‐4‐(4‐hydroxybutylsulfonimidoyl)butanoic acid]", "values": [
      {"measurement": "IC50", "setting": "[1]", "value": 79.3, "unit": "µM"}
    ]},
    {"compound": "CS(=O)(CC[C@H](N)C(=O)O)=NCCO", "note": "(stereo partly drawn) [compound 8, (2S)‐2‐Amino‐4‐(N‐(2‐hydroxyethyl)‐methylsulfonimidoyl)butanoic acid]", "values": [
      {"measurement": "IC50", "setting": "[1]", "value": 659, "unit": "µM"},
      {"measurement": "Inhibition of GlnA4Sc activity (in words)", "setting": "[1]; Figure 1a/1b", "value": "inhibited"},
      {"measurement": "Activity against GlnA1Mt (in words)", "setting": "[2]", "value": "neither 7 b nor 8 showed activity"}
    ]},
    {"compound": "N=S(=O)(CCCO)CC[C@H](N)C(=O)O", "note": "(stereo partly drawn) [7 b, (2S)‐2‐Amino‐4‐(3‐hydroxypropylsulfonimidoyl)butanoic acid]", "values": [
      {"measurement": "IC50", "setting": "[1]", "value": 12.3, "unit": "µM"},
      {"measurement": "Hyphae thickness with additional glutamine (rescue)", "setting": "[3]; 100 μM inhibitor, additional glutamine as alternative nitrogen source", "value": 1.11, "unit": "μm"},
      {"measurement": "Non-specific toxic effects (in words)", "setting": "[3]; 100 μM, glutamine rescue control experiment", "value": "excludes any non‐specific toxic effects"},
      {"measurement": "Size of mycelial agglomerates (in words)", "setting": "[3]; lowest tested concentration 0.78 μM, ethanolamine as nitrogen source", "value": "reduced the size of the mycelial agglomerates"},
      {"measurement": "Activity against GlnA1Mt (in words)", "setting": "[2]", "value": "neither 7 b nor 8 showed activity"}
    ]}
  ]
}
